Results published in ChEMBL document CHEMBL2010720, “Synthesis and evaluation of ursolic acid derivatives as potent cytotoxic agents” (Bioorg Med Chem Lett, 2012).

Tests used:
AGS [1] = experiment: Cell cycle arrest in human AGS cells assessed as accumulation at S phase cells at 10 uM after 48 hrs by flow cytometry (reference value: 36.56 +/- 0.36%); format: functional
AGS [2] = experiment: Cell cycle arrest in human AGS cells assessed as accumulation at G2/M phase cells at 10 uM after 48 hrs by flow cytometry (reference value: 35.37 +/- 3.73%); format: functional
HepG2 = experiment: Cytotoxicity against human HepG2 cells after 48 hrs by MTT assay; format: functional, cell-based; details: HepG2, 48 h
How it was run: (§1)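 Cells seeded at 1×10^4 per well and treated 24 h later for 48 h at 10, 20, 40, 60, 80 and 100 µM, each in six wells. Compounds came from 20 mM DMSO stocks diluted in medium; the vehicle control matched the DMSO of the top dose. MTT was added for 4 h, formazan dissolved in DMSO and read at 570 nm. IC50 was taken as the concentration giving 50% growth inhibition.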

AGS [3] = experiment: Cell cycle arrest in human AGS cells assessed as accumulation at G0/G1 phase cells at 10 uM after 48 hrs by flow cytometry (reference value: 28.07 +/- 3.52%); format: functional
AGS [4] = experiment: Cell cycle arrest in human AGS cells assessed as accumulation at sub-G0/G1 phase cells at 10 uM after 48 hrs by flow cytometry (reference value: 1.56 +/- 0.20%); format: functional
PC-3 = experiment: Cytotoxicity against human PC3 cells after 48 hrs by MTT assay; format: functional, cell-based; details: PC-3, 48 h; how it was run: as §1
AGS [5] = experiment: Cytotoxicity against human AGS cells after 48 hrs by MTT assay; format: functional, cell-based; how it was run: as §1
HT-29 = experiment: Cytotoxicity against human HT-29 cells after 48 hrs by MTT assay; format: functional, cell-based; details: HT-29, 48 h; how it was run: as §1
AGS [6] = experiment: Cell cycle arrest in human AGS cells assessed as accumulation at G2/M phase cells at 20.6 uM after 48 hrs by flow cytometry (reference value: 35.37 +/- 3.73%); format: functional
AGS [7] = experiment: Cell cycle arrest in human AGS cells assessed as accumulation at sub-G0/G1 phase at 20.6 uM after 48 hrs by flow cytometry (reference value: 1.56 +/- 0.20%); format: functional
AGS [8] = experiment: Cell cycle arrest in human AGS cells assessed as accumulation at S phase cells at 20.6 uM after 48 hrs by flow cytometry (reference value: 36.56 +/- 0.36%); format: functional
AGS [9] = experiment: Cell cycle arrest in human AGS cells assessed as accumulation at G0/G1 phase cells at 20.6 uM after 48 hrs by flow cytometry (reference value: 28.07 +/- 3.52%); format: functional

SMILES	Activity (AGS [1]) [%]	Activity (AGS [2]) [%]	IC50 (HepG2) [µM]	Activity (AGS [3]) [%]	Activity (AGS [4]) [%]	IC50 (PC-3) [µM]	IC50 (AGS [5]) [µM]	IC50 (HT-29) [µM]	Activity (AGS [6]) [%]	Activity (AGS [7]) [%]	Activity (AGS [8]) [%]	Activity (AGS [9]) [%]
CSCC[C@H](N)C(=O)NCCNC(=O)[C@]12CC[C@@H](C)[C@H](C)[C@H]1C1=CC[C@@H]3[C@@]4(C)CC[C@H](O)C(C)(C)[C@@H]4CC[C@@]3(C)[C@]1(C)CC2	18.46	68.65	16	12.9	50.03	< 10	< 10	–	–	–	–	–
CC(=O)O[C@H]1C(=O)[C@@]2(C)[C@H]([C@H](OC(=O)c3ccccc3)[C@]3(O)C[C@H](OC(=O)[C@H](O)[C@@H](NC(=O)c4ccccc4)c4ccccc4)C(C)=C1C3(C)C)[C@]1(OC(C)=O)CO[C@@H]1C[C@@H]2O [PACLITAXEL]	7.9	86.18	30.7	5.92	70.41	57.2	< 10	< 10	–	–	–	–
C[C@H]1[C@H](C)CC[C@]2(C(=O)NCCNC(=O)CN)CC[C@]3(C)C(=CC[C@@H]4[C@@]5(C)CC[C@H](O)C(C)(C)[C@@H]5CC[C@]43C)[C@H]12	11.23	71.45	–	17.72	44.69	19.6	10.2	–	–	–	–	–
CC(=O)O[C@H]1CC[C@]2(C)[C@H]3CC=C4[C@@H]5[C@@H](C)[C@H](C)CC[C@]5(C(=O)NCCNC(=O)[C@@H](N)Cc5ccccc5)CC[C@@]4(C)[C@]3(C)CC[C@H]2C1(C)C	2.06	35.31	< 10	63.49	87.64	< 10	< 10	< 10	–	–	–	–
C[C@H]1[C@H](C)CC[C@]2(C(=O)NC(CCC(=O)O)C(=O)O)CC[C@]3(C)C(=CC[C@@H]4[C@@]5(C)CC[C@H](O)C(C)(C)[C@@H]5CC[C@]43C)[C@H]12 (stereo partly specified)	–	–	> 100	–	–	> 100	> 100	> 100	–	–	–	–
C[C@H]1[C@H](C)CC[C@]2(C(=O)O)CC[C@]3(C)C(=CC[C@@H]4[C@@]5(C)CC[C@H](O)C(C)(C)[C@@H]5CC[C@]43C)[C@H]12 [URSOLIC ACID]	–	–	53.4	–	–	22.3	20.6	25.3	52.16	86.53	14.64	33.2
